Reference: ChEMBL document CHEMBL3259663, “3-Amido-3-aryl-piperidines: A Novel Class of Potent, Selective, and Orally Active GlyT1 Inhibitors” (ACS Med Chem Lett, 2014)
pEC50, pIC50: −log10 of the molar value.

target: T1, Sodium- and chloride-dependent glycine transporter 1 (Homo sapiens, UniProt P48067); assay: Inhibition of human GlyT1 expressed in cells assessed as [3H]glycine uptake; format: cell-based
T1 sequence (P48067 whole entry): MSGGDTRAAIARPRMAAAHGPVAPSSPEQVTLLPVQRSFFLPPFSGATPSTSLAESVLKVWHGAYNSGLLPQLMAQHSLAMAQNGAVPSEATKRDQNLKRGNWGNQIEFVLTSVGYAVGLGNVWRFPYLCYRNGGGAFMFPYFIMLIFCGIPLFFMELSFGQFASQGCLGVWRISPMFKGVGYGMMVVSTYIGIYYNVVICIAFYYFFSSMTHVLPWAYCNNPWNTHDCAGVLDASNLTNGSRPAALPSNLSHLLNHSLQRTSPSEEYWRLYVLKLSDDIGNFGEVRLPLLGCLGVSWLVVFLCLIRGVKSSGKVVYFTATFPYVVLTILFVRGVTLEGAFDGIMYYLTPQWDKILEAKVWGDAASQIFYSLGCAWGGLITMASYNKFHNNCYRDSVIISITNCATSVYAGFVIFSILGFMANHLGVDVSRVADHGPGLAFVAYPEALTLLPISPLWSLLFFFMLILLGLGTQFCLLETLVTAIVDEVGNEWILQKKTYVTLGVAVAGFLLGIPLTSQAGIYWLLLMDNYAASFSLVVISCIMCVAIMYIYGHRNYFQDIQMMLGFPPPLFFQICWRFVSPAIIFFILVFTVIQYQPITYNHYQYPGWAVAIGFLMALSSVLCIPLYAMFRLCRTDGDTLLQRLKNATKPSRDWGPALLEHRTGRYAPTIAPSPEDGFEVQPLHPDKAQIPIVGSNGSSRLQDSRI
Summary of the method: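 [³H]-glycine uptake inhibition in cells transfected with human GlyT1. EC₅₀ values are the average of at least two independent experiments.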

Compound	pEC50
COc1cc(C(F)(F)F)cc(C(F)(F)F)c1C(=O)NC1(c2ccccc2)CCCN(S(C)(=O)=O)C1 (racemic)	< 5.00
CCN1CCCC(NC(=O)c2c(OC)cc(C(F)(F)F)cc2C(F)(F)F)(c2ccccc2)C1 (racemic)	6.64
COc1cc(C(F)(F)F)cc(SC)c1C(=O)NC1(c2cccc(Cl)c2)CCCN(C)C1 (racemic)	7.60
COc1cc(C(F)(F)F)cc(C(F)(F)F)c1C(=O)NC1(c2ccccc2)CCCN(C2CCCC2)C1 (racemic)	6.57
COc1cc(C(F)(F)F)cc(C(F)(F)F)c1C(=O)NC1(c2ccccc2)CCCN(CC2CC2)C1 (racemic)	6.42
COc1cc(C(F)(F)F)cc(SC)c1C(=O)NC1(c2ccc(Cl)cc2)CCCN(C)C1 (racemic)	7.55
COc1cc(C(F)(F)F)cc(SC)c1C(=O)NC1(c2cccc(F)c2)CCCN(C)C1 (racemic)	7.32
COc1cc(C(F)(F)F)cc(SC)c1C(=O)NC1(c2cnccn2)CCCN(C)C1 (racemic)	5.78
CN1CCCC(NC(=O)c2ccc(C(F)(F)F)cc2C(F)(F)F)(c2ccccc2)C1 (racemic)	6.27
CN1CCCC(NC(=O)c2ccc(Cl)cc2Cl)(c2ccccc2)C1 (racemic)	6.17
COc1cccc(C2(NC(=O)c3c(OC)cc(C(F)(F)F)cc3SC)CCCN(C)C2)c1 (racemic)	6.96
COc1cc(C(F)(F)F)cc(C(F)(F)F)c1C(=O)NC1(c2ccccc2)CCCN(C(C)=O)C1 (racemic)	< 5.00
COc1cc(C(F)(F)F)cc(SC)c1C(=O)NC1(c2ccncn2)CCCN(C)C1 (racemic)	5.77
Cc1cc(C(F)(F)F)ccc1C(=O)NC1(c2ccccc2)CCCN(C)C1 (racemic)	6.49
CSc1cc(C(F)(F)F)ccc1C(=O)NC1(c2ccccc2)CCCN(C)C1 (racemic)	7.17
COc1cc(C(F)(F)F)cc(SC)c1C(=O)NC1(c2ccc(C)cc2)CCCN(C)C1 (racemic)	6.64
COc1cc(C(F)(F)F)cc(SC)c1C(=O)NC1(c2ccncc2)CCCN(C)C1 (racemic)	7.22

Compound	pEC50
COc1cc(C(F)(F)F)cc(SC)c1C(=O)NC1(c2ncccn2)CCCN(C)C1 (racemic)	< 5.00
CN1CCCC(NC(=O)c2ccc(C(F)(F)F)cc2)(c2ccccc2)C1 (racemic)	< 5.00
CN1CCCC(NC(=O)c2ccc(C(F)(F)F)cc2C#N)(c2ccccc2)C1 (racemic)	< 5.00
COc1cc(C(F)(F)F)cc(C(F)(F)F)c1C(=O)NC1(c2ccccc2)CCCNC1 (racemic)	6.18
COc1cc(C(F)(F)F)cc(SC)c1C(=O)NC1(c2ccccc2)CCCN(C)C1 (racemic)	7.62
COc1cc(C(F)(F)F)cc(SC)c1C(=O)NC1(c2ccc(F)cc2)CCCN(C)C1 (racemic)	7.59
COc1cc(C(F)(F)F)cc(C(F)(F)F)c1C(=O)NC1(c2ccccc2)CCCN(Cc2ccccc2)C1 (racemic)	5.17
COc1cc(C(F)(F)F)cc(C(F)(F)F)c1C(=O)NC1(c2ccccc2)CCCN(C(C)C)C1 (racemic)	6.64
CN1CCCC(NC(=O)c2ccc(C(F)(F)F)cc2Br)(c2ccccc2)C1 (racemic)	6.52
COc1cc(C(F)(F)F)cc(SC)c1C(=O)NC1(c2cccnc2)CCCN(C)C1 (racemic)	7.27
COc1cc(C(F)(F)F)cc(C(F)(F)F)c1C(=O)NC1(c2ccccc2)CCCN(C(=O)c2ccccc2)C1 (racemic)	< 5.00
CN1CCCC(NC(=O)c2ccc(C(F)(F)F)cc2F)(c2ccccc2)C1 (racemic)	5.00
COc1cc(C(F)(F)F)cc(SC)c1C(=O)NC1(c2ccc(F)cn2)CCCN(C)C1 (racemic)	6.74
COc1cc(C(F)(F)F)cc(SC)c1C(=O)N[C@]1(c2ccccc2)CCCN(C)C1	6.74
COc1cc(C(F)(F)F)ccc1C(=O)NC1(c2ccccc2)CCCN(C)C1 (racemic)	5.32
COc1cccc(C(F)(F)F)c1C(=O)NC1(c2ccccc2)CCCN(C)C1 (racemic)	5.82
COc1ccc(C2(NC(=O)c3c(OC)cc(C(F)(F)F)cc3SC)CCCN(C)C2)cc1 (racemic)	6.77

target: T1, Sodium- and chloride-dependent glycine transporter 1; assay: Inhibition of GlyT1 (unknown origin)

Compound	pIC50
COc1cc(C(F)(F)F)cc(C(F)(F)F)c1C(=O)NC1(c2ccccc2)CCCN(C)C1 (stereo not given)	6.85
